Screens deposited in PubChem BioAssay by several laboratories.
A selection: hits, their analogues and other compounds. The true share with any hit is near 2.8%.
NPY Y1 blocker – blocks the human neuropeptide Y Y1 receptor; P25929; HEK293-CNG Y1 cells, membrane potential fluorescence; NPY at EC95, then isoproterenol; inhibition, % at 3.6 µM; 200,000 tested, 1% active;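 active = inhibition above the campaign mean inhibition of all tested compounds plus 3 SD, cut at about 20% in these data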
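Material: HEK293 cells with Y1 receptor plus CNG channel; times: compound incubation 1 h at room temperature, readout 45 min post-stimulation; signal: fluorescence, membrane potential probe; read-out basis: fluorescence ratio normalized to % inhibition between controls; benchmarks: full-block control isoproterenol-only wells, zero-block control NPY plus isoproterenol wells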
NPY-Y1 PAM-ag – potentiators or agonists of human neuropeptide Y receptor Y1. activation, % at 3.6 µM. 220,000 tested, 0.37% active. P25929. AID 1304. NPY-Y1 expressing cells, potentiator/agonist activation; in the data active = activation above about 33%, passing the limit was not always enough;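 note: cells stimulated with NPY at EC10 then isoproterenol at EC100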
NPY Y2 blocker – antagonists of human neuropeptide Y receptor Y2 | P49146 | NPY-Y2 expressing cells, antagonist mode | inhibition, % at 2.7 µM | 140,000 tested, 0.99% active | AID 793; in the data active = inhibition above about 17%
Target sequence (P49146 whole entry, looked up): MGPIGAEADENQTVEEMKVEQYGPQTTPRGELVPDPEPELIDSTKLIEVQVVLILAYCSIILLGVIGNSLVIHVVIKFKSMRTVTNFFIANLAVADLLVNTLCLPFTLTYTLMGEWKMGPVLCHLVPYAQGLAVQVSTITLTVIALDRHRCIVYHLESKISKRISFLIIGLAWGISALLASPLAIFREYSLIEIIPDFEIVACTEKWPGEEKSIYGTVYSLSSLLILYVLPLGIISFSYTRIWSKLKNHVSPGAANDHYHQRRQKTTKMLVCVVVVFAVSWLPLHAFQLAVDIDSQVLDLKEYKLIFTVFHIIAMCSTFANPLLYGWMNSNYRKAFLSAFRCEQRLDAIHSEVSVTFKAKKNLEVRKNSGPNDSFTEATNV
NPY-Y2 PAM-ag – human NPY-Y2 potentiation or agonism, primary screen | activation, % at 3.6 µM | cells expressing NPY-Y2, potentiator/agonist read-out | 220,000 tested, 0.45% active | P49146; in the data active = activation above about 27%;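 note: cells stimulated with NPY near EC25 plus isoproterenol at EC100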
Measles CPE – protection of cells from measles virus; AID 841; protection (pct of control), % at 4 µM; Measles virus-infected cells, CPE protection, absorbance; 140,000 tested, 1.5% active; in the data active = protection mostly above about 24%, no sharp cut-off; inactive = mostly below about 26%
Rad51 HR inh – Rad51 (human) homologous recombination inhibition. 200,000 tested, 0.085% active. hRad51 DNA strand exchange, fluorescence dequenching. Q06609. inhibition, % at 10 µM;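 active = inhibition above 40% at the single screening dose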
Target sequence (Q06609 whole entry, looked up): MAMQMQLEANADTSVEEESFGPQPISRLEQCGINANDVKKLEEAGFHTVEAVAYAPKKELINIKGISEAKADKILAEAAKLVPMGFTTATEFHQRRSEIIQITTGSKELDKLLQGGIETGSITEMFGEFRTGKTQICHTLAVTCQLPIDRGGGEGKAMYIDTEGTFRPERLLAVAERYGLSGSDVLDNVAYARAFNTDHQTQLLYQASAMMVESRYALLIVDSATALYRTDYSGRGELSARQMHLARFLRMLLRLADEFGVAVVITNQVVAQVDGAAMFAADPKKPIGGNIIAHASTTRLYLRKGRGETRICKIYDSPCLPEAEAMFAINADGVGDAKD
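System: human Rad51 nucleoprotein filaments preassembled on unlabelled ssDNA. Reagent: labelled 47-mer dsDNA for strand exchange. Schedule: 30-min compound preincubation and 15-min exchange, both room temperature. Measured by: FRET fluorescence dequenching, excitation 485 nm, emission 520 nm. Read-out: Fluorescence-based percent inhibition, control- and blank-normalised. Benchmarks: plate controls and plate blanks.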
Large screens that a line does not name were inactive.

CCOC(=O)C(=CNNc1cccc(Cl)c1)C(=O)OCC	NPY-Y1 PAM-ag 62, NPY-Y2 PAM-ag 54 (no result: NPY Y1 blocker, NPY Y2 blocker, Measles CPE)
O=C(COC(=O)CCCNC(=O)c1ccc(Cl)cc1)NC1CC1	Measles CPE 47.6
Cc1cc(/C=N/NC(=O)c2ccncc2)c(C)n1-c1ccccc1	none
N=c1n(Cc2ccccc2)c2ccccc2n1CC(O)COc1ccc(Cl)cc1Cl (centres undefined)	none (no result: NPY Y2 blocker, Measles CPE)
CCCCn1c(SCC(=O)Nc2nccs2)nc2ccccc2c1=O	none
Cn1c(=O)c(C(=O)COC(=O)c2cc(-c3ccccc3)nc3ccccc23)c(N)n(Cc2ccccc2)c1=O	Measles CPE 25 (no result: Rad51 HR inh)
O=[N+]([O-])c1ccc(N2CCCC2)cc1NC(c1ccccc1)c1ccccc1	none
CC1(C)CC(=O)c2cc(C(=O)O)c(=O)n(-c3ccccc3)c2C1	none
Clc1ccc(-n2c(SC/C=C/c3ccccc3)nnc2-c2cccnc2)cc1	NPY Y1 blocker 23.0, NPY Y2 blocker 29.7
Cc1ccc(OCC(=O)N2CCN(S(C)(=O)=O)CC2)cc1	none (no result: NPY Y1 blocker, NPY Y2 blocker, Measles CPE)
CC(C)(C)c1nn(-c2ccccc2)c2[nH]c(=O)c(CNc3ccc4c(c3)OCCO4)cc12	NPY-Y1 PAM-ag 54, NPY-Y2 PAM-ag 39
O=C(Oc1cccc(/C=N/Nc2nc(Nc3ccccc3)nc(N3CCOCC3)n2)c1)c1ccco1	Measles CPE 19.0
O=C(CCN1C(=O)S/C(=C/c2ccc(Cl)cc2)C1=O)N1CCOCC1	Measles CPE 42.4
COC(=O)c1ccccc1NC(=O)CSc1nnc(-c2cccnc2)n1N	Rad51 HR inh 44.1 (no result: NPY Y2 blocker, Measles CPE)
CN(C(=O)c1ccncc1)c1nnc(-c2cnccn2)s1	Measles CPE 31.6
CCCNc1nc(N2CCOCC2)nc(N2CCOCC2)n1	none
COc1ccc(OC)c(/C=N/NC(=O)Cc2nc3ccccc3[nH]2)c1	none
CC(C)(C)c1ccc(-n2nc(C#N)c(Cl)cc2=O)cc1	NPY-Y1 PAM-ag 67, NPY-Y2 PAM-ag 61 (no result: NPY Y2 blocker, Measles CPE)
COC(=O)c1cccc(NC(=O)CSc2nc3cccnc3n2C)c1	Measles CPE 62.6
COc1ccc(N(CC(=O)N/N=C/c2ccco2)S(=O)(=O)c2ccccc2)cc1Cl	none (no result: NPY Y1 blocker, NPY Y2 blocker, Measles CPE)
Cc1ccc(Nc2nc(N)c([N+](=O)[O-])c(NCc3ccco3)n2)cc1C	none
CCOC(=O)CC1C(=O)NCCN1C(=O)c1cc2c(=O)n3cccc(C)c3nc2s1 (centres undefined)	none (no result: Rad51 HR inh)
COc1cc(CN2CCN(c3cc(C)ccc3C)CC2)cc([N+](=O)[O-])c1O	none (no result: Measles CPE)
CCCc1nc(N2CCOCC2)c(C#N)c2c1CCCC2	none
O=C(CCc1ccccc1)Nc1cc(Cl)ccc1O	Measles CPE 36.4
CCOC(=O)c1ccc(NS(C)(=O)=O)cc1	none
Cc1[nH]c2ccccc2c1/C=N/Nc1ccccc1[N+](=O)[O-]	NPY-Y1 PAM-ag 106.9, NPY-Y2 PAM-ag 101.4 (no result: NPY Y2 blocker, Measles CPE)
CCOC(=O)N1CCN(C(=O)c2cnn3c(C)c(Cc4ccc(C)cc4)c(C)nc23)CC1	none (no result: Rad51 HR inh)
CCC(c1nnnn1C1CCCC1)N1CCN(c2cccc(OC)c2)CC1 (centres undefined)	none (no result: NPY Y2 blocker, Measles CPE, Rad51 HR inh)
COc1ccc(CCNCC(O)Cn2c3ccccc3c3ccccc32)cc1OC (centres undefined)	none (no result: NPY Y2 blocker, Measles CPE)
O=C(C1CCN(CCCc2ccccc2)CC1)N(CCc1ccccc1)Cc1ccccc1	NPY Y1 blocker 27, NPY Y2 blocker 36 (no result: Rad51 HR inh)
CCn1c(C)cs/c1=N\C(=S)Nc1ccccc1C	none
O=C(CN1C2=NCCN2c2ccccc21)C12CC3CC(CC(C3)C1)C2	NPY Y1 blocker 67, NPY Y2 blocker 49
Cn1c(/C=N/Nc2nc3ccccc3[nH]2)nc2ccccc21	none (no result: NPY Y2 blocker, Measles CPE)
COCCOC(=O)c1[nH]c2c(c1C)C(=O)CC(c1cc(OC)ccc1OC)C2 (centres undefined)	none
O=C(O)c1ccccc1C(=O)NCc1cccnc1	Measles CPE 32.2
Cc1ccc(S(=O)(=O)n2nnc3ccccc32)c(C)c1C	none (no result: NPY Y2 blocker, Measles CPE)
O=C1OCCC1Sc1nc2ccccc2s1 (centres undefined)	none (no result: Rad51 HR inh)
Cc1cccc(C(=O)O/N=C/c2c(N3CCOCC3)n(C)c3ccccc23)c1	Measles CPE 32.0
O=C(CCSc1ccccc1)NCc1cccnc1	none (no result: Rad51 HR inh)
CCOC(=O)c1c(-c2ccc(OC)cc2)csc1NC(=O)CSc1ncnc2sccc12	Measles CPE 43.2
COC(=O)c1scc(C)c1-n1ccc(C(=O)C(=O)N(C)C)c1	none (no result: NPY Y2 blocker, Measles CPE)
O=C(OCc1nnc(-c2ccccc2)o1)c1ccco1	none
Cc1ccc(C)c(Cc2c(C)nc3c(C(=O)N4CCOCC4)cnn3c2C)c1	Measles CPE 40 (no result: Rad51 HR inh)
CC(=O)/C(C#N)=C1\NC(=O)C(Cc2ccccc2)S1 (centres undefined)	Measles CPE 91
Cc1ccnc(NC(=O)c2c(-c3ccccc3Cl)noc2C)c1	Measles CPE 24
CSc1nc(NCC(C)C)nc(N2CCOCC2)n1	Measles CPE 35.8
O=C(CCC(=O)OCC(=O)c1ccc(Cl)cc1)NC1CCCCC1	Measles CPE 63.8
c1ccc(C[n+]2cccc3c4ccccc4ccc32)cc1	NPY-Y2 PAM-ag 35.7
COc1ccc(Cn2nnnc2C(c2cccs2)N2CCN(c3ccc([N+](=O)[O-])cc3)CC2)cc1 (centres undefined)	none
Cc1ccc(Nc2c(-c3ccc(N4CCOCC4)cc3)nc3ncccn23)c(C)c1	NPY-Y1 PAM-ag 57.5, NPY-Y2 PAM-ag 67.2 (no result: Rad51 HR inh)
O=S(=O)(c1cccc(NC(=S)N2CCN(c3ccc(F)cc3)CC2)c1)C(F)F	none
CC(C)(O)C#Cc1ccc(C(=O)NCc2ccccc2F)cc1	none
Cc1cc(/C=N/Nc2nc(N)ncc2[N+](=O)[O-])c(C)n1-c1cccc(C(F)(F)F)c1	none (no result: NPY Y1 blocker, NPY Y2 blocker, Measles CPE)
CC(C)Cn1c(N)c(C(=O)COC(=O)CCc2nc3ccccc3s2)c(=O)n(C)c1=O	NPY Y1 blocker 20 (no result: NPY Y2 blocker, Measles CPE)
CCCCNC(=O)c1ccc(NC(C)=O)c(Cl)c1	none (no result: NPY Y2 blocker, Measles CPE)
COC(=O)N(NC(=O)C(O)(CCC(C)C)CCC(C)C)c1ccccc1	NPY Y1 blocker 51.8, NPY Y2 blocker 26.2 (no result: Rad51 HR inh)
CCOc1ccc(Nc2cc(C)nc(-n3nc(C)cc3C)n2)cc1	Measles CPE 43
Cc1ccc(C)c(OCC(O)CN2CCN(CCN3C(=O)c4cccc5cccc(c45)C3=O)CC2)c1 (centres undefined)	none
COc1ccc(C)cc1N(CC(N)=O)S(=O)(=O)c1ccc(C)cc1	none
CC1CN(C(NC(=O)c2ccccc2)C(Cl)(Cl)Cl)CC(C)O1 (centres undefined)	none (no result: NPY Y2 blocker, Measles CPE)
O=C(Nc1cc(Cl)cc(Cl)c1)c1ccc(Cn2c(=O)[nH]c3ccsc3c2=O)cc1	NPY-Y1 PAM-ag 46.4
Nn1c(SC/C=C/c2ccccc2)nnc1-c1cccnc1	Measles CPE 25.7
O=C(CSc1nnc(-c2cccnc2)n1-c1ccc(SC(F)F)cc1)N1CCCc2ccccc21	NPY Y2 blocker 19
